According to ChEMBL document CHEMBL3576850 (J Nat Prod, 2015):
Converted amounts (≈) assume the structure as drawn. The source made the active and inactive calls. The calls are words filed in the database; no cut-off is given here.

Columns and labels:
Staphylococcus aureus [1] = experiment: Antibacterial activity against methicillin-resistant Staphylococcus aureus 252 by 2-fold serial broth microdilution method; assay type: functional
Staphylococcus aureus [2] = experiment: Antibacterial activity against methicillin-susceptible Staphylococcus aureus RN4220 by 2-fold serial broth microdilution method; assay type: functional
[3] = Inhibition of recombinant his-tagged methicillin-resistant Staphylococcus aureus pyruvate kinase expressed in Escherichia coli BL-21(DE3) using PEP as substrate after 5 mins by L-LDH coupled assay
[4] = molecular target: Pyruvate kinase PKM (Homo sapiens) (UniProt P14618); experiment: Inhibition of recombinant his-tagged human pyruvate kinase M1 expressed in Escherichia coli BL-21(DE3) using PEP as substrate at 5 uM after 5 mins by L-LDH coupled assay relative to control
Chain of Pyruvate kinase PKM (Homo sapiens) (P14618 2-531 limits assumed): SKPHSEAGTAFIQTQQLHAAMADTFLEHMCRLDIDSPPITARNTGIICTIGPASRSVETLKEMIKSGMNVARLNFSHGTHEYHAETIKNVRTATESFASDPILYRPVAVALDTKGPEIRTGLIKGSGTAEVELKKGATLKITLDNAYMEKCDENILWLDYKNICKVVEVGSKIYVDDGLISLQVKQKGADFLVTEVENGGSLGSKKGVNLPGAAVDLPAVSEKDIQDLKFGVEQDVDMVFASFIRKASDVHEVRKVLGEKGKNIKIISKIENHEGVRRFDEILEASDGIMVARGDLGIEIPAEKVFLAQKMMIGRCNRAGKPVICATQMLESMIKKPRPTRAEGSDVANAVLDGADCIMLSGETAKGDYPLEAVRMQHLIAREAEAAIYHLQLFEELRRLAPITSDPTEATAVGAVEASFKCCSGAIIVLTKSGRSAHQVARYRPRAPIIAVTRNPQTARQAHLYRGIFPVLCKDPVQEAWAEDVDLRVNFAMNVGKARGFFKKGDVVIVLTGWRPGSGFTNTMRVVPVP
In short: (§1)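 His-tagged human PK isoform in a continuous rabbit muscle L-LDH-coupled assay, read as 340 nm absorbance change. Compounds added from DMSO, final DMSO ≤1%. Three measurements, each in triplicate.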

[5] = molecular target: Pyruvate kinase PKLR (Homo sapiens) (UniProt P30613); experiment: Inhibition of recombinant his-tagged human pyruvate kinase R expressed in Escherichia coli BL-21(DE3) using PEP as substrate at 5 uM after 5 mins by L-LDH coupled assay relative to control; in short: as §1
Chain of Pyruvate kinase PKLR (Homo sapiens) (P30613 whole entry, looked up): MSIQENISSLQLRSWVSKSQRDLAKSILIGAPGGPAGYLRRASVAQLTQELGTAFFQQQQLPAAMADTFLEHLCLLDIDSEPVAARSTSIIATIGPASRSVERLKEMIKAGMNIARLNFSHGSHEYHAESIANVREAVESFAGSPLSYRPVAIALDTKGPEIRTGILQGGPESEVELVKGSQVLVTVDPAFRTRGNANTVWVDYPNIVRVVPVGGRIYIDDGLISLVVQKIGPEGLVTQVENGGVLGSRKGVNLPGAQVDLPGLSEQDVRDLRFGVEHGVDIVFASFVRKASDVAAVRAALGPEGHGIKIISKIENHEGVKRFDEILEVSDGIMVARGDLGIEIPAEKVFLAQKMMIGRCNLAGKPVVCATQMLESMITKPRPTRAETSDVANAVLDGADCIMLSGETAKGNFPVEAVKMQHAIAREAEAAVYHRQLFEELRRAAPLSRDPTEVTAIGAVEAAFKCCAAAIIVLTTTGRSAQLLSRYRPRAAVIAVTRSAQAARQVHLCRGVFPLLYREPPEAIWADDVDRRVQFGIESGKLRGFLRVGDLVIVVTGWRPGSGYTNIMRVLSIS

[6] = molecular target: Pyruvate kinase PKM (Homo sapiens) (UniProt P14618); experiment: Inhibition of recombinant his-tagged human pyruvate kinase M2 expressed in Escherichia coli BL-21(DE3) using PEP as substrate at 5 uM after 5 mins by L-LDH coupled assay relative to control; in short: as §1
[7] = molecular target: Pyruvate kinase PKLR (Homo sapiens) (UniProt P30613); experiment: Inhibition of recombinant his-tagged human pyruvate kinase L expressed in Escherichia coli BL-21(DE3) using PEP as substrate at 5 uM after 5 mins by L-LDH coupled assay relative to control; in short: as §1
[8] = molecular target: Pyruvate kinase PKM (Homo sapiens) (UniProt P14618); experiment: Inhibition of recombinant his-tagged human pyruvate kinase M2 expressed in Escherichia coli BL-21(DE3) using PEP as substrate at 10 uM after 5 mins by L-LDH coupled assay relative to control; in short: as §1
[9] = molecular target: Pyruvate kinase PKM (Homo sapiens) (UniProt P14618); experiment: Inhibition of recombinant his-tagged human pyruvate kinase M1 expressed in Escherichia coli BL-21(DE3) using PEP as substrate at 10 uM after 5 mins by L-LDH coupled assay relative to control; in short: as §1
[10] = molecular target: Pyruvate kinase PKLR (Homo sapiens) (UniProt P30613); experiment: Inhibition of recombinant his-tagged human pyruvate kinase R expressed in Escherichia coli BL-21(DE3) using PEP as substrate at 10 uM after 5 mins by L-LDH coupled assay relative to control; in short: as §1
[11] = molecular target: Pyruvate kinase PKLR (Homo sapiens) (UniProt P30613); experiment: Inhibition of recombinant his-tagged human pyruvate kinase L expressed in Escherichia coli BL-21(DE3) using PEP as substrate at 10 uM after 5 mins by L-LDH coupled assay relative to control; in short: as §1

Row | SMILES | MIC (Staphylococcus aureus [1]) [µg/mL] | MIC (Staphylococcus aureus [2]) [µg/mL] | IC50 [3] [nM] | inhibition [4] [%] | inhibition [5] [%] | inhibition [6] [%] | inhibition [7] [%] | inhibition [8] | inhibition [9] | inhibition [10] | inhibition [11]
1 | O=C1NC[C@@H](c2c[nH]c3cc(Br)ccc23)N[C@H]1c1c[nH]c2cc(Br)ccc12 (relative stereo) [CIS-3,4-DIHYDROHAMACANTHIN B] | 12.5 (≈ 25.6 µM) | 6.25 (≈ 12.8 µM) | 16 | – | – | – | – | – | – | – | –
2 | O=C(c1nc(-c2c[nH]c3cc(Cl)ccc23)c[nH]1)c1c[nH]c2cc(Cl)ccc12 | – | – | 1.5 | 0 | < 40 | 0 | < 40 | – | – | – | –
3 | O=C(c1ncc(-c2c[nH]c3cc(Br)ccc23)[nH]1)c1c[nH]c2cc(Br)ccc12 | – | – | – | 0 | < 40 | 0 | < 40 | – | – | – | –
4 | O=C(c1nc(-c2c[nH]c3cc(F)ccc23)c[nH]1)c1c[nH]c2cc(F)ccc12 | – | – | 24 | – | – | – | – | inactive | inactive | inactive | inactive
5 | O=C(c1nc(-c2c[nH]c3cc(I)ccc23)c[nH]1)c1c[nH]c2cc(I)ccc12 | – | – | 3.3 | 0 | < 40 | 0 | < 40 | – | – | – | –
6 | O=C(c1nc(-c2c[nH]c3ccccc23)c[nH]1)c1c[nH]c2ccccc12 | – | – | – | – | – | – | – | inactive | inactive | inactive | inactive
7 | O=C(c1nc(-c2c[nH]c3ccc(Br)cc23)c[nH]1)c1c[nH]c2ccc(Br)cc12 | – | – | 6.4 | 0 | < 40 | 0 | < 40 | – | – | – | –
8 | O=C(c1nc(-c2c[nH]c3c(Cl)cccc23)c[nH]1)c1c[nH]c2c(Cl)cccc12 | – | – | 26000 | – | – | – | – | inactive | inactive | inactive | inactive
